Source: ChEMBL document CHEMBL1667738, “Sesquiterpene benzoxazoles and sesquiterpene quinones from the marine sponge Dactylospongia elegans” (2011)

Columns and labels:
SF-268 = assay: Cytotoxicity against human SF268 cells after 48 hrs by SRB assay; format: functional; conditions: SF-268, 48 h
Summary of the method: (§1)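 Cells grown in RPMI 1640 with L-glutamine and 5% fetal bovine serum, in a humidified incubator at 37 °C and 5% CO2. Seeded at 5000 cells/well. Pure compounds dissolved in DMSO, serially diluted in medium, and tested at 10 concentrations between 66.7 and 0.01 µg/mL. Total protein measured by SRB at 490 nm at 0 and 48 h. GI50 taken against vehicle-only and time-zero readings.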

CHO-K1 = assay: Cytotoxicity against Chinese hamster CHO-K1 cells after 48 hrs by SRB assay; conditions: Cricetulus griseus, CHO-K1, 48 h
NCI-H460 = assay: Cytotoxicity against human H460 cells after 48 hrs by SRB assay; format: functional; conditions: NCI-H460, 48 h; summary of the method: as §1
MCF7 = assay: Cytotoxicity against human MCF7 cells after 48 hrs by SRB assay; format: functional; conditions: MCF7, 48 h; summary of the method: as §1
HT-29 = assay: Cytotoxicity against human HT-29 cells after 48 hrs by SRB assay; format: functional; conditions: HT-29, 48 h
Summary of the method: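 CHO-K1 (Chinese hamster ovary subclone) and HT-29 cells grown in MEM with Earle's salts, L-glutamine, nonessential amino acids and sodium pyruvate. Seeded at 5000 cells/well. Compounds dissolved in DMSO, serially diluted in medium, and tested at 10 concentrations spanning 66.7–0.01 µg/mL. SRB protein read at 490 nm at 0 and 48 h. GI50 derived against vehicle-only and time-zero values.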

Row | SMILES | GI50 (SF-268) [µM] | GI50 (CHO-K1) [µM] | GI50 (NCI-H460) [µM] | GI50 (MCF7) [µM] | GI50 (HT-29) [µM]
1 | C=C1CCC[C@H]2[C@](C)(CC3=C(O)C(=O)C=C(NCC(=O)O)C3=O)[C@@H](C)CC[C@]12C [SMENOSPONGINE B] | 9.7 | 3 | 6 | 10 | 6
2 | C=C1CCC[C@@]23OC4=C(C[C@]2(C)[C@@H](C)CC[C@@]13C)C(=O)C(OC)=CC4=O [DACTYLOQUINONE B] | 32 | 43 | 30 | 41 | 46
3 | C=C1CCC[C@H]2[C@](C)(Cc3c(O)c(O)cc4ncoc34)[C@@H](C)CC[C@]12C [NAKIJINOL B] | 24 | 11 | 24 | 35 | 21
4 | C=C1CCC[C@H]2[C@](C)(CC3=C(O)C(=O)C=C(NCCC(=O)O)C3=O)[C@@H](C)CC[C@]12C [SMENOSPONGINE C] | 20 | 18 | 14 | 31 | 28
5 | C=C1CCC[C@H]2[C@](C)(CC3=C(O)C(=O)C=C(OC)C3=O)[C@@H](C)CC[C@]12C [ILIMAQUINONE] | 2.7 | 2 | 1.8 | 3.9 | 5.4
6 | C=C1CCC[C@H]2[C@](C)(Cc3c(OC(C)=O)c(OC(C)=O)cc4ncoc34)[C@@H](C)CC[C@]12C [NAKIJINOL B DIACETATE] | 9 | 5.2 | 6.8 | 19 | 15
